Most compounds without a hit are left out; they make up all but 3.9% or so of the library.
UPR CHOP act – activators of apoptotic CHOP UPR arm, primary screen, cell-based, CHO-CHOP luciferase reporter, luminescence, uHTS | activation, % at 10 µM | UPR activation; percent of tunicamycin response over DMSO baseline | AID 449763, 2010 | actives 0.34% (n = 330,000);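 active means at 10 µM dose, activation of 40% or more, normalized to positive control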;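 further: 100% = tunicamycin at 10 µg/mL and 0% = DMSO alone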
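System: CHO-CHOP luciferase reporter cell line | Buffer or medium: F12 medium containing 10% fetal bovine serum | Doses: One dose, 10 µM in 0.5% DMSO | Times: 6 h compound exposure at 37 °C after overnight seeding | Signal: Luciferase luminescence | Read-out: % activation vs tunicamycin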
697 NFkB inh – inhibitors of PMA/ionomycin-induced NF-kB reporter, 697 cells, primary screen, B-cell NF-kB inhibitor project, cell-based, luminescence, uHTS; actives 0.33% (n = 330,000); inhibition, % at 4 µM; 697 B-cell NF-kB luciferase reporter, 16 h; in the data active means inhibition above about 35%
UPR XBP1 act – activators of adaptive XBP1 UPR arm, primary screen, cell-based, CHO-XBP1 luciferase reporter, luminescence, uHTS; IRE1-XBP1 UPR activation; percent of tunicamycin response, DMSO as zero; activation, % at 20 µM; actives 0.33% (n = 330,000);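 active means versus positive control, 20 µM dose yields 30% or more activation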;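 further: 100% = tunicamycin at 10 µg/mL and 0% = DMSO only wells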
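Test system: CHO-XBP1 luciferase reporter cells | Buffer or medium: Serum-containing F12 medium, 10% FBS | Schedule: 6 h compound exposure at 37 °C, 5% CO2 | Detection: Steady-Glo luciferase glow luminescence, 10 min after reagent addition | Read-out basis: Activation, % of tunicamycin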
Jurkat NFkB inh – inhibitors of induced NF-kB luciferase reporter, primary screen, TCR NF-kB activation inhibitor project, cell-based, luminescence, uHTS; AID 435003, 2010; Jurkat, PMA/ionomycin-induced NF-kB luciferase reporter; inhibition, % at 4 µM; actives 0.53% (n = 330,000); in the data active means inhibition above about 50%
CHOP inhibitor – inhibitors of CHOP promoter induction, primary screen, cell-based, unfolded protein response, luciferase reporter. inhibition, % at 10 µM. CHO-K1 CHOP-promoter luciferase, tunicamycin-induced, 15-18 h. actives 3.8% (n = 220,000);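 active means compounds that reduced the stress-induced luciferase reporter signal by more than about 70% of percent inhibition, limit read from the data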;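 further: 0% = tunicamycin plus vehicle and 100% = wells without tunicamycin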
Gli-Sufu block – Gli-Sufu pathway antagonists, primary screen, luciferase luminescence, Sufu-KO-LIGHT cells, uHTS; actives 0.74% (n = 340,000); Sufu-KO-LIGHT fibroblasts, Gli luciferase reporter luminescence; inhibition, % at 5 µM;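 active means inhibition above about 55%, limit read from the data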;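 further: 0% = DMSO-treated cells and 100% = wells with medium but no cells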
Gli-Sufu confirm – Gli-SUFU pathway antagonists, confirmation, single concentration, luciferase luminescence, Sufu-KO-LIGHT cells; inhibition, % at 5 µM; AID 602428, 2012; actives 40% (n = 2,500); Gli luciferase reporter; shares compounds with Gli-Sufu block;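 active means mean inhibition at 5 µM reaching about 45%, limit read from the data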;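 further: plate controls were DMSO-treated cells for no effect and wells lacking cells for full effect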
SufuKO cytotox – cytotoxicity in Sufu-KO-LIGHT cells, confirmation, cytotoxicity control for Gli-SUFU antagonist project, cell-based, ATP luminescence, single concentration. shares compounds with Gli-Sufu block. cytotoxicity, % at 5 µM. actives 32% (n = 2,500). AID 651994, 2013;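 active means mean cytotoxicity at 5 µM above about 25%, limit read from the data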;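 further: cells exposed to compound overnight for roughly 16 to 18 hours; plate controls were DMSO wells with cells for no effect and medium without cells for full effect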
Wnt3a cs – Wnt3a reporter signal inhibition, confirmation, counter-screen for Gli-SUFU antagonist project, Wnt-LIGHT cells, luminescence, single concentration; shares compounds with Gli-Sufu block; Wnt3a-driven luciferase reporter; inhibition, % at 6.25 µM; actives 20% (n = 2,500); AID 651995, 2013;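 active means mean inhibition above about 25%, limit read from the data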
An asterisk follows results filed as active; nt = no result shown.

SMILES	UPR CHOP act	697 NFkB inh	UPR XBP1 act	Jurkat NFkB inh	CHOP inhibitor	Gli-Sufu block	Gli-Sufu confirm	SufuKO cytotox	Wnt3a cs
Cc1cc(S(=O)(=O)Nc2cccc(Cl)c2)c(C)s1	-0.5	-3.5	-0.2	-2.5	1.2	1.9	nt	nt	nt
O=C(CC1SC(N2CCCC2)=NC1=O)Nc1ccc(C(=O)N2CCN(c3cccc(Cl)c3)CC2)cc1 (stereo not drawn)	0.0	-23.3	2.4	9.7	nt	1.8	nt	nt	nt
O=C(O)c1ccc(N2C(=O)C3C4c5ccccc5C(Br)(c5ccccc54)C3C2=O)cc1 (stereo not drawn)	-2.6	8.5	-1.1	-3.4	-1.7	66.5*	17.4	10.5	6.3
COCCN(C(=O)CSc1n[nH]c(-c2ccccc2)n1)c1c(N)n(Cc2ccccc2)c(=O)[nH]c1=O	-0.4	7.6	-2.4	16.6	nt	-4.2	nt	nt	nt
CC12c3ccccc3C(c3ccccc31)C1C(=O)N(c3ccncc3)C(=O)C12 (stereo not drawn)	0.2	6.7	-1.1	-4.3	-23.8	-5.9	nt	nt	nt
Cc1cccnc1NC(=O)c1ccc(Cl)c(S(=O)(=O)N2CCCCCC2)c1	1.5	-16.9	-7.1	-14.1	nt	83.8*	5.2	7.8	-13.4
COc1ccc(NC(=O)CNCCC2=CCCCC2)cc1	-1.3	-10.9	-1.9	0.9	30.1	1.9	nt	nt	nt
COc1cc(C(=O)N(C)CC2CCN(CCc3cccc(C(F)(F)F)c3)CC2)ccc1C	-0.3	-7.2	-3.0	4.3	nt	57.8*	21.3	-7.1	-30.3
Cc1ccc(-c2noc(CCCC(=O)NCC3CCCO3)n2)cc1 (stereo not drawn)	-2.3	21.3	-7.0	5.7	nt	55.8*	39.1	7.9	4.6
CN(C)CCOC(=O)C12CC3CC(CC(C3)C1)C2	0.4	6.0	-0.4	-8.6	-2.2	0.3	nt	nt	nt
Nc1cc(C(=O)OCC(=O)NCCC2=CCCCC2)ccc1Cl	-2.3	3.2	-3.2	-0.9	nt	-1.1	nt	nt	nt
CN(C)CCCN1C(=O)C2CCc3[nH]c4ccccc4c3C2C1=O (stereo not drawn)	1.6	24.4	1.4	3.2	-9.5	51.3	13.4	5.4	-7.4
COc1ccc(N(CC(=O)NCC2CCCO2)S(=O)(=O)c2ccccc2)cc1OC (stereo not drawn)	1.3	3.3	-1.3	8.3	nt	0.0	nt	nt	nt
COc1ccc(S(=O)(=O)NCC2CCCN(Cc3ccc(OC)cc3F)C2)cc1 (stereo not drawn)	-0.9	-8.3	-1.6	-3.2	nt	59.7*	26.1	-4.6	-15.0
Cc1ccc(CN(C(=O)Cc2cccs2)C(C(=O)NC2CCCC2)c2ccncc2)cc1 (stereo not drawn)	-1.4	2.2	-1.7	-7.8	20.9	1.5	nt	nt	nt
FC(F)(F)c1nc(-c2cccs2)ncc1-c1nnnn1-c1ccc(Cl)cc1	9.2	-33.7	-0.9	14.5	66.8	58.0*	57.9*	38.8*	1.3
Cc1nc2ccccc2nc(C)c1=NOCc1ccc(C#N)cc1	-1.6	-13.8	2.3	9.6	-13.0	-6.8	nt	nt	nt
CCSc1nc(N)c(C#N)c(-c2ccco2)c1C#N	1.0	-6.8	6.2	11.9	22.1	89.4*	30.0	0.9	-3.9
Cc1nn(CC(=O)NCCCc2ccccc2)c(=O)c2cc3occc3n12	3.0	0.0	-1.3	-4.8	nt	18.7	nt	nt	nt
Cc1cc(C)cc(OCC(=O)NCC2CCCO2)c1 (stereo not drawn)	-7.7	12.8	-8.2	25.8	73.2*	71.2*	38.8	16.0	37.7*
COc1ccc(Cl)cc1NC(=O)CCc1nnc2ccc(N3CCC4(CC3)OCCO4)nn12	-0.5	-4.9	-3.8	-2.2	nt	-8.6	nt	nt	nt
CCC(=O)c1ccc(OCC(=O)OCC(=O)NCCC2=CCCCC2)cc1	2.1	-16.2	-0.9	-7.2	nt	-9.3	nt	nt	nt
CC(=O)c1cccc(NC(=O)c2ccoc2C)c1	2.4	16.6	-2.7	-2.2	-1.6	-0.1	nt	nt	nt
O=S(=O)(c1ccccc1)N(CC(O)Cn1c2ccccc2c2ccccc21)c1ccccc1 (stereo not drawn)	0.3	-1.5	0.2	-4.8	32.8	4.2	nt	nt	nt
Cc1ccc(NC(=O)CN(C)C(=O)COC(=O)[C@@H](NC(=O)c2ccccc2F)C(C)C)cc1	0.3	1.4	-3.3	-19.1	nt	8.2	nt	nt	nt
SMILES	UPR CHOP act	697 NFkB inh	UPR XBP1 act	Jurkat NFkB inh	CHOP inhibitor	Gli-Sufu block	Gli-Sufu confirm	SufuKO cytotox	Wnt3a cs
Cc1cc(C)cc(N(C(=O)c2ccccn2)C(C(=O)NC2CCCCC2)c2ccncc2)c1 (stereo not drawn)	-1.3	-2.6	-2.5	-2.7	nt	-8.1	nt	nt	nt
O=C(Nc1ccc(N2CCCC2)cc1)c1ccccc1F	1.3	-99.3	-3.9	-60.1	-12.6	-44.1	nt	nt	nt
O=C(COc1ccc([N+](=O)[O-])cc1)NNC(=O)Nc1ccc([N+](=O)[O-])cc1	1.2	13.4	-5.1	-3.0	nt	97.9*	-1.0	-10.1	-1.8
Cc1ccc(-c2onc3ccc(Cl)cc23)cc1	0.9	5.9	-1.1	-15.8	64.1	-10.1	nt	nt	nt
C/C(=N\Nc1cc(C)nc(NCc2ccccc2)n1)c1ccc([N+](=O)[O-])cc1	2.3	-2.2	-0.2	14.5	-14.7	-2.5	nt	nt	nt
O=C(Cn1nc(C(=O)O)c2ccccc2c1=O)Nc1ccccc1C(F)(F)F	-0.5	-15.5	0.5	-5.8	nt	78.5*	11.8	7.3	-20.4
COc1cccc(NC(=S)N2CCC(Cc3ccccc3)CC2)c1	0.7	-2.5	-0.4	16.8	nt	51.1	30.2	21.2	-45.9
CCOC(=O)Nc1ccc2c(c1)N(C(=O)CN1CCN(C)CC1)c1ccccc1CC2	-1.6	6.6	-3.0	-20.8	nt	50.5	22.7	19.3	-5.6
COc1ccc(C(=O)N2CCN(C)C(=O)[C@@H]2C)cc1OC1CCN(C(C)=O)CC1	0.7	4.6	-0.7	-0.2	nt	3.2	nt	nt	nt
CC1CCCC(NC(=O)CN2CCN(S(=O)(=O)c3ccc(Br)s3)CC2)C1C (stereo not drawn)	-1.2	5.0	-0.6	0.9	nt	6.4	nt	nt	nt
C=CCOC(=O)c1[nH]c2c(c1C)C(=O)CC(c1cc(OC)c(OC)c(OC)c1)C2 (stereo not drawn)	6.7	12.2	-0.4	37.8	nt	50.8	61.3*	15.6	24.7
CCN(C(=O)CN1C(=O)COc2ccc(S(=O)(=O)N3CCOCC3)cc21)c1ccc(OC)cc1	0.3	-22.4	-1.0	-11.2	nt	52.2	11.3	13.1	-23.6
